An excerpt weighted towards active compounds, which were near 3.3% of everything screened.
ABCB6 inh 2 – human ABCB6 transporter inhibition | Q9NP58 | K562-ABCB6 porphyrin accumulation, flow cytometry, 1 h; stronger effect = lower value | fluorescence ratio to DMSO, % at 10 µM | hit rate 0.19% among 360,000 | AID 602162;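 active = fluorescence ratio to DMSO below 75%, the collection mean minus 3 SD; inconclusive = too few cells collected in the well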;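 also: signal is porphyrin accumulated inside mitochondria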
Target sequence (Q9NP58 whole entry, looked up): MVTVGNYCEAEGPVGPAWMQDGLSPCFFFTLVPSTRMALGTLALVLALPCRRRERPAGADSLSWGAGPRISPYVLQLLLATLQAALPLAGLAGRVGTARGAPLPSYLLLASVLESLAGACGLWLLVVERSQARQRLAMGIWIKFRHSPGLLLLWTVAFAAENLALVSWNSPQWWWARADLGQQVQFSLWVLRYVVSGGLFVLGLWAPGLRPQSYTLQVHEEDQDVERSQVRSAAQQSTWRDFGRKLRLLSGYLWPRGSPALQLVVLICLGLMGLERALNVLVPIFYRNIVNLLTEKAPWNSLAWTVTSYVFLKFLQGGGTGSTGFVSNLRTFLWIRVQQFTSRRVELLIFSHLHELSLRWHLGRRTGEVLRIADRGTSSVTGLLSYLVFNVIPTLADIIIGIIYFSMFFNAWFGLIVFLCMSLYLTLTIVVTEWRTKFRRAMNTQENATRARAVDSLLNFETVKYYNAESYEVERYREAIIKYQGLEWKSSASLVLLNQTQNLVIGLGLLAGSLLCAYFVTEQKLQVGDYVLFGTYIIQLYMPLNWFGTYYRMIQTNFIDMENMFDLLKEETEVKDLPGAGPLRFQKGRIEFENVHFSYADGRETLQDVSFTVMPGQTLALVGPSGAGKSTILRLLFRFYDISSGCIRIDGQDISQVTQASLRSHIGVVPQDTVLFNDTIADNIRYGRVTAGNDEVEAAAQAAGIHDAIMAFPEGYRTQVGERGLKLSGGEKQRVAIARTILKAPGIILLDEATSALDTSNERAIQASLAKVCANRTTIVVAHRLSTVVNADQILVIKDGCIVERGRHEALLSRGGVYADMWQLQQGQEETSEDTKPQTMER
Myeloid diff 2 – compounds promoting myeloid differentiation; ER-HoxA9 myeloid progenitors, lysozyme-GFP differentiation, flow cytometry; AID 624256; hit rate 1% among 360,000; calls only at 10 µM;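 active = normalized GFP-positive differentiation at or above the plate's own cutoff, the solvent-only control mean plus 3 SD; inconclusive = no clear call, values can overlap the other calls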;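 also: cells exposed to compound for four days before flow analysis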
CendR NRP1 mod – NRP-1/CendR interaction modulation | O14786 | FAM-RPARPAR peptide binding to NRP-1, fluorescence polarization | inhibition, % at 25 µM | hit rate 0.85% among 360,000 | AID 602438;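 active = inhibition or corrected inhibition above about 18%, plus a signal ratio from 0.5 to 1.5, limit read from the data, passing the limit was not always enough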
ATG4B inh – ATG4B (human) cysteine protease inhibition. Q9Y4P1. inhibition, % at 8.33 µM. ATG4B cleavage of LC3-PLA2, NBD-HPC fluorescence, 1 h. AID 504462. hit rate 0.51% among 340,000; in the data active = inhibition above about 40%
Arrestin-AP2 inh – inhibitors of human beta-arrestin and AP2 interaction. AID 504490. inhibition, % at 10 µM. FITC-arrestin peptide / GST-AP2 beads, flow cytometry; AP2 beta2 appendage carries R879A mutation. hit rate 0.31% among 340,000;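 active = inhibition above a set limit, near 3 SD of compounds lacking own fluorescence, cut at about 54% in these data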
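Material – GST-tagged AP2 beta2-adaptin appendage (R879A) on 4 µm glutathione beads · Probe or stimulus – fluorescein-tagged arrestin peptide at 50 nM final · Timing – 12 min plus 1 h, RT · Detection – bead flow cytometry, FITC channel · Read-out basis – inhibition as reduced fluorescein signal on beads, percent · Medium – PBS plus Tween 20 (0.05%) and BSA (0.1%)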
Granule exo inh – blocks lytic granule exocytosis; TALL-104 LAMP-1 surface exposure, flow cytometry; cells stimulated with thapsigargin and PMA; inhibition, % at 10 µM; hit rate 0.66% among 360,000;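 active = inhibition above about 55%, limit read from the data; inconclusive = no clear call, values can overlap the other calls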
Large screens that a line does not name were inactive.

Cc1ccc(NC(=S)Nc2ccc(OC(F)F)c(Cl)c2)cc1Cl	none
Cc1nnc(N2C(=O)C(O)=C(C(=O)c3ccco3)C2c2ccc(F)cc2)s1 (stereo unspecified)	none
COC(=O)C(Cc1c[nH]c2ccccc12)NC(=O)c1cc(-c2ccc(OC)c(OC)c2)oc1C (stereo unspecified)	none
CCOC(=O)C1CCCN(S(=O)(=O)c2cnc(Cl)c(Br)c2)C1 (stereo unspecified)	none
COc1ccc(N2CCN(Cc3nc4c(c(=O)[nH]c(=O)n4C)n3Cc3cccc(Cl)c3)CC2)cc1	Myeloid diff 2 active
O=C(CN1C(=O)NC2(CCCC2)C1=O)Nc1nc(-c2ccccc2)cs1	none
COc1ccc(N2C(=O)CCC(C(=O)O)C2c2ccccc2OC)cc1 (stereo unspecified)	none
Cc1c(OCc2ccccc2)c(=O)ccn1Cc1ccccc1	none
COc1ccccc1-c1cc(C(F)(F)F)nc(S(=O)(=O)CCCC(=O)NC(C)C)n1	Myeloid diff 2 inconclusive
COc1cc(NC(=S)NCCCN2CCOCC2)cc(OC)c1	ABCB6 inh 2 62.0
CCOc1ccccc1N1CCN(C(=O)c2cccc(-c3ccc(O)cc3)c2)CC1	none
O=C(CN1CCN(C(=O)c2cc(C3CC3)nn2-c2ccccc2)CC1)Nc1ccc(F)cc1	none (no result: ATG4B inh, Arrestin-AP2 inh)
Cn1c(/C=N/Nc2nc3ccccc3[nH]2)nc2ccccc21	none
COc1ccc(C)cc1N(CC(=O)N1CCc2ccccc2C1)S(C)(=O)=O	CendR NRP1 mod 26.5
CCc1c(C)nc2nc(SCc3ccccc3Cl)[nH]n2c1=O	ABCB6 inh 2 61.0
CC(=O)N1CCC(C(=O)NCCOc2ccc(C)cc2)CC1	none
O=C(CSc1nnc(NC(=O)C2CC2)s1)NCc1ccccc1Cl	none
COC(=O)/C=C1/S/C(=N/NC(=O)c2ccccc2OC)NC1=O	Myeloid diff 2 active
O=C(CN1C(=O)NC2(CCCC2)C1=O)OCc1c(F)cccc1Cl	none
COCCNC(=S)N(CCc1c(C)[nH]c2ccc(F)cc12)Cc1cccs1	CendR NRP1 mod 32
COc1ccc(C(=O)/C=C/c2ccc(N(C)C)cc2)c(OC)c1	Myeloid diff 2 active
Cc1ccc(F)c(S(=O)(=O)NC(=O)C2(C)CCN2C(=O)c2ccc(C3CCCCC3)cc2)c1 (stereo unspecified)	Myeloid diff 2 inconclusive, CendR NRP1 mod 26 (no result: ATG4B inh, Arrestin-AP2 inh)
COCC(=O)OC1CCn2c1nc1c2C(=O)C(C)=C(NC(C)=O)C1=O (stereo unspecified)	Myeloid diff 2 inconclusive, CendR NRP1 mod 45
Cc1cc(/C=C(\C#N)C(=O)OCC#N)c(C)n1CC(C)C	CendR NRP1 mod 33
C=CCc1cccc2ccc(=O)oc12	Myeloid diff 2 active
CCOC(=O)c1c(NC(=O)COC(=O)CNC(=O)c2ccco2)sc(C(C)=O)c1C	none
CC(=O)c1cc2c(cc1NC(=O)c1cccc(S(=O)(=O)N3CCN(C)CC3)c1)OCO2	none
COC(=O)c1cc(OC)c(OC)c(OC)c1[N+](=O)[O-]	none
CC1(C)CC(=O)C(=Cc2cn(CCC#N)nc2-c2ccc(Cl)cc2)C(=O)C1	Granule exo inh 74.3
CCCCc1ccc(NC(=O)CC(C)(C)C)cc1	none
COc1ccccc1NC(=O)CNC(=O)CC12CC3CC(CC(C3)C1)C2	none
O=C(CCc1ccc(Oc2cc([N+](=O)[O-])cc([N+](=O)[O-])c2)cc1)N1CCCCCC1	CendR NRP1 mod 26
Cc1nn(C)cc1NC(=O)Cn1nc(C(F)(F)F)cc1C1CC1	none
O=[N+]([O-])/C=C/c1c(OCc2ccccc2)ccc2ccccc12	Granule exo inh 77.9 (no result: ATG4B inh)
COCCCNC(=O)C[C@@H]1C[C@@]2(C(=O)OC)CC(C)(C)CC=C2N(Cc2cccc3ccccc23)C1=O	CendR NRP1 mod 24 (no result: ABCB6 inh 2, ATG4B inh, Arrestin-AP2 inh)
C=CCn1c(C)nnc1SCC(=O)c1c(N)n(C2CC2)c(=O)[nH]c1=O	none
CCn1cc(C(=O)O)c(=O)c2cc(F)c(N/N=C/c3ccccc3[N+](=O)[O-])cc21	Granule exo inh 72
COc1ccc(N(CC(=O)Nc2ccccc2OC)S(=O)(=O)c2ccc(NC(C)=O)cc2)cc1	Myeloid diff 2 active
CCCn1c2ccc(C)cc2c2nnc(SCCN3CCCCC3)nc21	none
COc1cc(/C=C/C(=O)c2ccc3c(c2)OCCO3)cc(Br)c1OCC(=O)N(C)C	Myeloid diff 2 active, Granule exo inh 101.8
COC(=O)C1C2CC(=O)C(C2)C1C(=O)OC (stereo unspecified)	none
O=C1c2oc3ccccc3c(=O)c2C(c2cccnc2)N1CCCN1CCOCC1 (stereo unspecified)	CendR NRP1 mod 36
Cc1cccc(NC(=O)COc2cccc3c2CCN(Cc2ccccc2)C3=O)c1C	Myeloid diff 2 active
CCc1ccccc1NC(=O)C1CCN(S(C)(=O)=O)CC1	Myeloid diff 2 active
CCN(CC)S(=O)(=O)c1cc(NC(=O)C2CSC3(C)CCC(=O)N23)ccc1C (stereo unspecified)	none
O=C(Nc1ccccc1)c1ccccc1C(=O)N1CCCCC1	none
COc1ccc(NC(=O)CSc2ncnc3c2nnn3-c2ccc(F)cc2)c(OC)c1	none
CCOC(=O)c1ccc(S(=O)(=O)N2CCC(C(=O)O)CC2)cc1	Myeloid diff 2 active
Cc1cc(C)cc(N(CCC(=O)Nc2nnc(C)s2)S(=O)(=O)c2ccc(Cl)cc2)c1	none
Cc1ccc(NC(=O)c2ccc(NCc3ccco3)c([N+](=O)[O-])c2)cc1Cl	none
O=C(COc1ccccc1)Nc1ccc(-c2ccc(N3CCOCC3)nn2)cc1	CendR NRP1 mod 22
O=C(/C=C/[C@H]1O[C@@H](n2cnc3c(NC(=O)c4ccccc4)ncnc32)[C@H](O)[C@@H]1O)NCc1cccs1	CendR NRP1 mod 18.4 (no result: ATG4B inh, Arrestin-AP2 inh)
COCCn1c(SCC(=O)Nc2ccc3c(c2)OCCO3)nc2c(c1=O)SC(C)C2 (stereo unspecified)	Myeloid diff 2 active
O=C(Nc1ccc2c(c1)OCCO2)c1cccc(Cl)c1	none
O=C(NCc1cccs1)c1cccnc1C(=O)O	none
COc1ccccc1Cc1c(-c2ccc(C#N)cc2)nc2c(Cl)cc(C(F)(F)F)cn12	Myeloid diff 2 active (no result: ATG4B inh, Arrestin-AP2 inh)
Cc1cccc(N(C)S(=O)(=O)c2ccc3c(c2)C(C)(C)C(=O)N3C)c1	none
COc1cc2c3nnc(-c4ccc(F)cc4)c-3cn(Cc3ccccc3)c2cc1OC	Myeloid diff 2 active
COC(=O)C1=C(C)N(CCCC(=O)O)C(=O)NC1c1ccc(OC)cc1 (stereo unspecified)	none
COc1cc(OC)cc(C(=O)N[C@H](C(=O)Nc2nc(-c3ccc(OC)c(OC)c3)cs2)C(C)C)c1	none
